Key:
[1] = species on record: Homo sapiens; assay: Selectivity ratio of IC50 for 17beta-HSD1 in human placental microsomal fraction to IC50 for 17beta-HSD2 in human placental microsomal fraction; assay type: microsomes; conditions: Microsome
[2] = target: 11-beta-hydroxysteroid dehydrogenase 1 (Homo sapiens, UniProt P28845); assay: Inhibition of human recombinant 11beta-HSD1 expressed in HEK293 cell using [1,2-3H]Cortisone as substrate after 10 mins by scintillation counting analysis; assay type: cell-based
11-beta-hydroxysteroid dehydrogenase 1, sequence (P28845 whole entry): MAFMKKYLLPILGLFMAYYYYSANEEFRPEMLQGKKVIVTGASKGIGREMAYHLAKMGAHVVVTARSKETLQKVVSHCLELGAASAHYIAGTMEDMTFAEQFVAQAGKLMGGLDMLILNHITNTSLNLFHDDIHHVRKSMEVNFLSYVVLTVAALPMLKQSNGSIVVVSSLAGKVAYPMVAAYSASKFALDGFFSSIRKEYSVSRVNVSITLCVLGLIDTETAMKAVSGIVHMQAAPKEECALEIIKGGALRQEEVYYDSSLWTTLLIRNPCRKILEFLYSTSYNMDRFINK

[3] = target: T1, 17-beta-hydroxysteroid dehydrogenase type 1 (Homo sapiens) (UniProt P14061); conditions: at 1 µM;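 further: enzyme source was human placental cytosol with tritiated estrone as substrate, 10 min reaction, conversion quantified by HPLC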
T1 sequence (whole entry): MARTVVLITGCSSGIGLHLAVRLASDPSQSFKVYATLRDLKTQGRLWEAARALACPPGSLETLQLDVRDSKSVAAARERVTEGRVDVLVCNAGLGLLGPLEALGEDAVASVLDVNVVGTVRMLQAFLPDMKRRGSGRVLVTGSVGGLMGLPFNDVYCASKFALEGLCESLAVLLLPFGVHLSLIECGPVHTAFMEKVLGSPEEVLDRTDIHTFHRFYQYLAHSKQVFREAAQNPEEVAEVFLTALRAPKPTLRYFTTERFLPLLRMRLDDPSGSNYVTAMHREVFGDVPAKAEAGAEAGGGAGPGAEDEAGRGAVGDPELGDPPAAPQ

[4] = test system: MDA-MB-231; assay: Cytotoxicity against human MDA-MB-231 cells at 50 uM after 3 hrs by MTT assay; assay type: cell-based; conditions: mda-mb-231, 3 h
Outline: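 MTT conversion read-out, following Denisot et al. Tested at 2.5, 10 and 50 µM with 3 h incubation.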

[5] = target: T2, Estradiol 17-beta-dehydrogenase 2 (Mus musculus) (UniProt P51658); assay: Inhibition of 17beta-HSD2 in mouse liver microsomal fraction assessed as inhibition of [3H]E2 conversion to E1 at 1 uM by scintillation counting analysis; assay type: microsomes
T2 sequence (whole entry): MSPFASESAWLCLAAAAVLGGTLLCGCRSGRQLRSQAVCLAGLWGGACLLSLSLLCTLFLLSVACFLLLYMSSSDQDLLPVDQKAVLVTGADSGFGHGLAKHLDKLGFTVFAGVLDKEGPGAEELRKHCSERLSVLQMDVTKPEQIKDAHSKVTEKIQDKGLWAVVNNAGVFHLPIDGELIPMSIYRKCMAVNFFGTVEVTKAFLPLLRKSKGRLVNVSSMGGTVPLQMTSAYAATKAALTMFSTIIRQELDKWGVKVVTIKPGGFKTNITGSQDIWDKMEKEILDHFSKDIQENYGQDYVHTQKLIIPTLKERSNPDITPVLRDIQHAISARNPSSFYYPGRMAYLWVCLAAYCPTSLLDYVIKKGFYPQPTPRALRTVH
Outline: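 Cell-free assay measuring percent inhibition of the E2-to-E1 transformation. Enzyme source was the microsomal fraction of rat or mouse liver, or of Callithrix jacchus placenta for the marmoset.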

[6] = target: T3, Estrogen receptor (Homo sapiens) (UniProt P03372); assay: Displacement of [3H]E2 from human recombinant ERalpha after 1 hr by scintillation counting analysis relative to E2
T3 sequence (whole entry): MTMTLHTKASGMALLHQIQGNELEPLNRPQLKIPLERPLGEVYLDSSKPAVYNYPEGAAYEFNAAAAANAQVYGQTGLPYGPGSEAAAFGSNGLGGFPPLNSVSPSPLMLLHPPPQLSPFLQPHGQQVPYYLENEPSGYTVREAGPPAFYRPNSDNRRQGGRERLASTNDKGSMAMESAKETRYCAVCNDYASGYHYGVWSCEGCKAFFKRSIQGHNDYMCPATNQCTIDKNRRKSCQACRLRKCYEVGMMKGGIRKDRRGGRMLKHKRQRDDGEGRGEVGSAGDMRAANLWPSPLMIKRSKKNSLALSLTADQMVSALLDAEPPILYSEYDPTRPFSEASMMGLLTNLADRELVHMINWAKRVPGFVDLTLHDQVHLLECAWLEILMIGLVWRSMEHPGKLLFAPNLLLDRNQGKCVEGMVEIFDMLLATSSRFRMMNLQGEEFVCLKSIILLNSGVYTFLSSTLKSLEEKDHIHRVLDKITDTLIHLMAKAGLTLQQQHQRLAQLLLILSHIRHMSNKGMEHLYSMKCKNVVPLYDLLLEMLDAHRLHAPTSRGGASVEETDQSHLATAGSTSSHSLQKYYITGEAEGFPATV
Outline: (§1)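 Competitive binding assay against ERα and ERβ, with E2 as internal reference.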

[7] = target: T4, 17-beta-hydroxysteroid dehydrogenase type 2 (Homo sapiens, UniProt P37059); assay: Inhibition of 17beta-HSD2 in human MDA-MB-231 cells using [3H]E2 as substrate after 6 hrs by HPLC analysis; assay type: cell-based
T4 sequence (P37059 whole entry): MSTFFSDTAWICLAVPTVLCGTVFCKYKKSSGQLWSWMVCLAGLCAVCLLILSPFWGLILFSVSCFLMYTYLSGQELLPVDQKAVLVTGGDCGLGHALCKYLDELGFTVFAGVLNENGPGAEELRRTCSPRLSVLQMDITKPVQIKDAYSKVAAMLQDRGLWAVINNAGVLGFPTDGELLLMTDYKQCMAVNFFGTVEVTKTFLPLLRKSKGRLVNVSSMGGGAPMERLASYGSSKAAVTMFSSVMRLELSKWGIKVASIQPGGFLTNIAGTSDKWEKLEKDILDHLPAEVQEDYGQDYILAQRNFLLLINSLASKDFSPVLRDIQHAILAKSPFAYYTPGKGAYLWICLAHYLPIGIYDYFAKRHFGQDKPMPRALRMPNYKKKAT

[8] = target: Estrogen receptor beta (Homo sapiens) (UniProt Q92731); assay: Displacement of [3H]E2 from human recombinant ERbeta after 1 hr by scintillation counting analysis relative to E2; outline: as §1
Estrogen receptor beta (Homo sapiens), sequence (Q92731 whole entry): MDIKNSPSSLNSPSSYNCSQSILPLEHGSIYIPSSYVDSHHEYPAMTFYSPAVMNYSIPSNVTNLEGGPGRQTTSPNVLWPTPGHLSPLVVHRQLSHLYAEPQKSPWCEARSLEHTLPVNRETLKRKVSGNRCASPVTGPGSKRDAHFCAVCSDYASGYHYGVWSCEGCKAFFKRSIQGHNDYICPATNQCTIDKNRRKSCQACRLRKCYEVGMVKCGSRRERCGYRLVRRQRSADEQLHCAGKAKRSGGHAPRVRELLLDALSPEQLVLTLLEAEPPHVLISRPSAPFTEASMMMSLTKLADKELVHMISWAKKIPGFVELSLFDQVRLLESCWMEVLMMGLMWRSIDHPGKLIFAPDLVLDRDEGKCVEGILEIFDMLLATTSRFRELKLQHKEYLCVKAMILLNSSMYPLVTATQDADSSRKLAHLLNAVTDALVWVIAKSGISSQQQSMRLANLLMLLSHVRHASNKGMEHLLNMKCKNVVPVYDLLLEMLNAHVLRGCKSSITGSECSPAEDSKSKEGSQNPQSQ

Ratio IC50 [1]	IC50 [2]	SMILES	inhibition [3]	Activity [4]	inhibition [5]	RBA [6]	IC50 [7]	RBA [8]
73	1000 nM	COc1cccc(-c2ccc(C(=O)N(C)Cc3cccc(O)c3)s2)c1F	< 10%	Non-toxic	65%			
		COc1cccc(N(C)C(=O)c2ccc(-c3cccc(OC)c3F)s2)c1	17%	Non-toxic	26%	< 0.1%	105 nM	< 0.1%

Source: ChEMBL document CHEMBL2321834 (J Med Chem, 2013)
